According to paper PMC3990230 (Journal of medicinal chemistry, 2010):

Key:
[1] = test system: A549 cells; test: Clonogenic assay; type: cell-based, Human; details: 9 day incubation
Method in brief: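 A549 cells seeded at 200 cells/well and incubated overnight, then exposed to test compound or DMSO vehicle. Medium and compound replaced every 3 days, for 9 days in total. Cells fixed in 10% TCA for 30 min at 4°C, water-washed, SRB-stained and rinsed with 1% acetic acid. Plates scanned, colonies counted and normalized to DMSO control.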

[2] = test system: IKK; type: cell-based, Human; details: A549 cells, TNFα induced, Western blot
Method in brief: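 A549 cells were pretreated with test compound at varying concentrations (4 hr), then stimulated with TNFα. Phosphorylation read-out: lysates taken at 7 min, probed anti-pS32-IκB, stripped and re-probed for total IκB. Stability read-out: TNFα 10 ng/ml for 20 min, total IκB only. NP-40 lysis (pH 7.4, phosphatase/protease inhibitors), 12.5% SDS-PAGE, nitrocellulose, 5% milk/TBS-T block, primary antibody ≥2 hr.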

[3] = target: T1, recombinant IKKβ (Homo sapiens, UniProt O14920); test: In vitro IKK assay: 32P incorporation into GST-IκB; type: biochemical; details: 30 min at 30°C
T1 sequence (O14920 1-756): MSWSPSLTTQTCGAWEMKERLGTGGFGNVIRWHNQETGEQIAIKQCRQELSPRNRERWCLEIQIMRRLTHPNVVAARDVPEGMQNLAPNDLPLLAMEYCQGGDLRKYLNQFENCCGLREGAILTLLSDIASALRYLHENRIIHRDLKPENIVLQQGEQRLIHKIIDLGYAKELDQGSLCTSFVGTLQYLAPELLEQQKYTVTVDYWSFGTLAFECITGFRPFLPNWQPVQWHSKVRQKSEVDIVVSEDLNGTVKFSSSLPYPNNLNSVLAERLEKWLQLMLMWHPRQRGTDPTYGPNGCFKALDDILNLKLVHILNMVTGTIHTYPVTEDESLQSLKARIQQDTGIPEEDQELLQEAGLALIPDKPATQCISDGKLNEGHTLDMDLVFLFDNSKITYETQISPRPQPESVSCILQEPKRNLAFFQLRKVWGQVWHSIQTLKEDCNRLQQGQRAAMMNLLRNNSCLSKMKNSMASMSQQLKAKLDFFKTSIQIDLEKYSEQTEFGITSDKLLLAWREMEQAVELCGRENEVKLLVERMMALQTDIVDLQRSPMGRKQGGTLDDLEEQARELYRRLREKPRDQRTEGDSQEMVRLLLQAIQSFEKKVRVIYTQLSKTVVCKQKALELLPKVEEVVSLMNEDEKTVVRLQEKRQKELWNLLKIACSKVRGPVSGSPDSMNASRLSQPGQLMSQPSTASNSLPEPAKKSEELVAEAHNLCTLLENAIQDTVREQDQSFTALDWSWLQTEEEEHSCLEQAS
Method in brief: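 Activated recombinant IKKβ (40 ng) in MOPS buffer (pH 7.0) preincubated with test compound for 30 min at room temperature. Mg-ATP mix (100 μM ATP), purified GST-IκBα (5 μg) and [γ-32P]ATP (0.5 μCi) added, then 30 min at 30°C. Reaction stopped by boiling in SDS sample buffer. Samples run on 12.5% SDS-PAGE with Coomassie staining. Read by autoradiography and scintillation counting of excised bands. Controls lacked enzyme or compound.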

[4] = test system: NF-κB; test: NF-κB translocation assay; type: cell-based, Human; details: A549 cells, TNFα induced

effect on IKKβ catalyzed incorporation of 32P into GST-IκB (in words) [3]	Compound	concentration with detectable inhibition of colony forming activity [1] [µM]	block of IκB phosphorylation and degradation (in words) [2]	fold greater potency than curcumin in blocking nuclear localization of NF-κB [4]
dose-dependent inhibition of IKKβ	COc1cc(C=C(C(=O)/C=C/c2ccc(OC)c(OC)c2)C(=O)/C=C/c2ccc(OC)c(OC)c2)ccc1O [Compound 17, (1E,6E)-1,7-bis(3,4-dimethoxyphenyl)-4-(4-hydroxy-3-methoxybenzylidene)hepta-1,6-diene-3,5-dione]		potently block the IκB phosphorylation and degradation in a lower concentration	more than 10 fold
dose-dependent inhibition of IKKβ	COc1ccc(/C=C/C(=O)C(=Cc2ccc(F)cc2)C(=O)/C=C/c2ccc(OC)c(OC)c2)cc1OC [Compound 21, (1E,6E)-1,7-bis(3,4-dimethoxyphenyl)-4-(4-fluorobenzylidene)hepta-1,6-diene-3,5-dione]		potently block the IκB phosphorylation and degradation in a lower concentration	more than 10 fold
dose-dependent inhibition of IKKβ	COc1cc(/C=C/C(=O)C(=Cc2cccc(OC)c2OC)C(=O)/C=C/c2ccc(O)c(OC)c2)ccc1O [Compound 35, (1E,6E)-4-(2,3-dimethoxybenzylidene)-1,7-bis(4-hydroxy-3-methoxyphenyl)hepta-1,6-diene-3,5-dione]		potently block the IκB phosphorylation and degradation in a lower concentration	

Compound	effect on IKKβ catalyzed incorporation of 32P into GST-IκB (in words) [3]	concentration with detectable inhibition of colony forming activity [1] [µM]	block of IκB phosphorylation and degradation (in words) [2]	fold greater potency than curcumin in blocking nuclear localization of NF-κB [4]
5-hydroxy-1, 7-bis(4-hydroxy-3-methoxyphenyl)hepta-1, 4, 6-trien-3-one [Curcumin, reference compound]	no obvious effect	4	block IκB phosphorylation and degradation when high concentrations were used	
